Results from PubChem BioAssay AID493237 (Broad Institute, 2011).
Values joined by “and” are separate entries in the source; they are usually repeats but may differ in a detail not shown here. Equal values may be shown once. Active and inactive are the calls of the source.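 How the source made its calls: active means fitted curve reaching 40% activation at a concentration no higher than the top valid dose tested; inconclusive means flat curve between 30 and 70% activation, or poor fit; inactive means the rest, including opposite-direction effects.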

Tested on: not listed separately
Assay: HRE reporter activators under added iron – cell-based, U2OS, luminescence, dry powder, set 2, mechanism study for HIF pathway activator project, dose response (AID 493237)
Details: U2OS HRE-luciferase reporter, iron condition, luminescence; at 38 µM (top of the series)
In short: (§1)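 System: human U2OS osteosarcoma cells with stable 3×HRE-driven luciferase reporter / Also added: ferric nitrate at 50 µM final, added before compound / Times: 24 h pre-dosing growth, 24 h compound exposure, 37 °C / Technique: luciferase luminescence with Steady-Glo reagent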

SMILES | activation
COc1ccccc1N1CCN(Cc2ccc(O)c3ncccc23)CC1 | -35.6% (inactive)
Cn1c(-c2ccccc2)cnc1NC(=O)c1cc(-c2ccccc2)on1 | 6.19% (inactive)
Oc1ccc(CNC2Cc3ccccc3C2)c2cccnc12 | -38.8% (inactive)
O=C(Nc1ccc2ccccc2n1)c1cc(-c2ccccc2)on1 | -19.3% (inactive)
Oc1ccc(CNC2CCc3ccccc32)c2cccnc12 (configuration not stated) | -45.6% (inactive)
Cc1ccccc1CNC(=O)c1cc(-c2ccccc2)on1 | 15.4% (inactive)
Cn1c(NC(=O)c2cc(-c3ccccc3)on2)nc2ccccc21 | 7.37% (inactive)
O=C(c1cc(-c2ccccc2)on1)N1CCc2cccnc21 | -8.92% (inactive)
O=C(Nc1nnc(-c2ccccc2)s1)c1cc(-c2ccccc2)on1 | 2.91% (inactive)
c1ccc(-c2nnc(-c3ccccn3)nc2Nc2nc3ccccc3s2)cc1 | 21.8% (inactive)
c1ccc(-c2nnc(-c3ccccn3)nc2N2CCC(C3CCCCC3)C2)cc1 (configuration not stated) | -30.3% (inactive)
O=C(c1cc(-c2ccccc2)on1)N1CCC(N2CCOCC2)CC1 | -12.6% (inactive)
c1ccc(-c2nnc(-c3ccccn3)nc2NCC2CCOCC2)cc1 | 137% (inactive)
CC1CN(Cc2ccc(O)c3ncccc23)CC(C)O1 (configuration not stated) | -40% (inactive)
OCC1CCN(c2nc(-c3ccccn3)nnc2-c2ccccc2)CC1 | 37.3% (inactive)
CN1CCN(C(=O)c2cc(-c3ccccc3)on2)CC1 | -32.3% (inactive)
c1ccc(-c2cnc(Nc3nc(-c4ccccn4)nnc3-c3ccccc3)s2)cc1 | 1.03% (inactive)
Oc1ccc(CN2CCC3CCCCC3C2)c2cccnc12 (configuration not stated) | -51.1% (inactive)
OCC1CCN(Cc2ccc(O)c3ncccc23)CC1 | -24% (inactive)
O=C(NCC1CCCCC1)c1cc(-c2ccccc2)on1 | 21.9% (inactive)

SMILES | activation
O=C(Nc1cn2ccccc2n1)c1cc(-c2ccccc2)on1 | -9.98% (inactive)
O=C(c1cc(-c2ccccc2)on1)N1CCC(N2CCCC2)CC1 | -1.29% (inactive)
CN(C)CCNC(=O)c1cc(-c2ccccc2)on1 | 19.3% (inactive)
O=C(Nc1cnc2ccccc2c1)c1cc(-c2ccccc2)on1 | 14% (inactive)
O=C(c1cc(-c2ccccc2)on1)N1CCC(CO)CC1 | -15.4% (inactive)
CC(C)(C)OC(=O)N1CCN(Cc2ccc(O)c3ncccc23)CC1 | -18.7% (inactive)
Cc1cccc(CNC(=O)c2cc(-c3ccccc3)on2)c1 | -17.5% (inactive)
Cc1ccc(NC(=O)c2cc(-c3ccccc3)on2)cn1 | -0.441% (inactive)
O=C(Nc1ncc(-c2ccccc2)o1)c1cc(-c2ccccc2)on1 | -19.3% (inactive)
O=C(Nc1nc(-c2ccccc2)cs1)c1cc(-c2ccccc2)on1 | -4.82% (inactive)
O=C(NCCN1CCCCC1)c1cc(-c2ccccc2)on1 | 15.3% (inactive)
Oc1ccc(CN2CCc3ccccc3C2)c2cccnc12 | -30.4% (inactive)
Cn1c(-c2ccccc2)cnc1Nc1nc(-c2ccccn2)nnc1-c1ccccc1 | 11.2% (inactive)
Oc1ccc(CN2CCC(Cc3ccccc3)CC2)c2cccnc12 | -17.9% (inactive)
Cc1ccc(CNC(=O)c2cc(-c3ccccc3)on2)cc1 | -26.7% (inactive)
O=C(c1cc(-c2ccccc2)on1)N1CCN(c2ccncc2)CC1 | -11.7% (inactive)
O=C(Nc1nc2ccccc2s1)c1cc(-c2ccccc2)on1 | 9.12% (inactive)
O=C(NC1CCc2ccccc2C1)c1cc(-c2ccccc2)on1 (configuration not stated) | -15.1% (inactive)
N#CC1(c2ccccc2)CCN(Cc2ccc(O)c3ncccc23)CC1 | -19.9% (inactive)

Tested on: U2OS HRE-luciferase reporter, iron condition, luminescence
Assay: as above
Details: not given
In short: as §1

SMILES | AC40
CN(C)c1nc(-c2ccccn2)nnc1-c1ccccc1 | 24.5 µM
O=C(NCCCO)c1cc(-c2ccccc2)on1 | 5.66 µM
C[C@@H](Nc1nc(-c2ccccn2)nnc1-c1ccccc1)c1ccccc1 | 8.05 µM
c1ccc(-c2nnc(-c3ccccn3)nc2NCCN2CCOCC2)cc1 | 19.4 µM
c1ccc(-c2nnc(-c3ccccn3)nc2Nc2cnc3ccccc3n2)cc1 | 24.8 µM
c1ccc(-c2nnc(-c3ccccn3)nc2NCc2ccccn2)cc1 | 15.9 µM
c1ccc(-c2nnc(-c3ccccn3)nc2N2CCC(N3CCOCC3)CC2)cc1 | 21 µM
C[C@@H](Nc1nc(-c2ccccn2)nnc1-c1ccccc1)C1CCCCC1 | 7.81 µM
Cc1ccc(Nc2nc(-c3ccccn3)nnc2-c2ccccc2)cn1 | 24.3 µM
O=C(NCCCN1CCOCC1)c1cc(-c2ccccc2)on1 | 10.3 µM
c1ccc(-c2nnc(-c3ccccn3)nc2NCc2cccnc2)cc1 | 25.9 µM
Cc1ccc(CNc2nc(-c3ccccn3)nnc2-c2ccccc2)cc1C | 6.44 µM
CC(Nc1nc(-c2ccccn2)nnc1-c1ccccc1)c1ccccc1 (configuration not stated) | 10.3 µM
C[C@H](Nc1nc(-c2ccccn2)nnc1-c1ccccc1)C1CCCCC1 | 9.72 µM
O=C(NCc1ccccc1)c1cc(-c2ccccc2)on1 | > 38 µM (inactive)
O=C(Nc1ncc2ccccc2n1)c1cc(-c2ccccc2)on1 | > 38 µM (inactive)
c1ccc(-c2ccc(CNc3nc(-c4ccccn4)nnc3-c3ccccc3)cc2)cc1 | 9.52 µM
O=C(NCCN1CCOCC1)c1cc(-c2ccccc2)on1 | 9.15 µM
c1ccc(-c2nnc(-c3ccccn3)nc2NCC2CCCCC2)cc1 | 9.8 µM
c1ccc(-c2nnc(-c3ccccn3)nc2N2CCN(c3ccncc3)CC2)cc1 | 22.9 µM
OCCCNc1nc(-c2ccccn2)nnc1-c1ccccc1 | 23.9 µM
O=C(NC1Cc2ccccc2C1)c1cc(-c2ccccc2)on1 | > 38 µM (inactive)
Cc1cccc(NC(=O)c2cc(-c3ccccc3)on2)n1 | > 38 µM (inactive)
Cc1ccc(CNc2nc(-c3ccccn3)nnc2-c2ccccc2)cc1 | 11.4 µM

SMILES | AC40
c1ccc(-c2nnc(-c3ccccn3)nc2N2CCC(c3ccccc3)C2)cc1 (configuration not stated) | 18.7 µM
c1ccc(CNc2nc(-c3ccccn3)nnc2-c2ccccc2)cc1 | 9.31 µM
O=C(NCCCn1ccnc1)c1cc(-c2ccccc2)on1 | 4.5 µM
c1ccc(-c2nnc(-c3ccccn3)nc2NCCc2ccccn2)cc1 | 24.3 µM
c1ccc(-c2cccc(CNc3nc(-c4ccccn4)nnc3-c3ccccc3)c2)cc1 | 10.1 µM
c1ccc(-c2nnc(-c3ccccn3)nc2NCC2CC2)cc1 | 24 µM
CN1CCN(c2nc(-c3ccccn3)nnc2-c2ccccc2)CC1 | 25 µM
COc1ccc(CNc2nc(-c3ccccn3)nnc2-c2ccccc2)cc1 | 9.43 µM
c1ccc(-c2nnc(Nc3nc(-c4ccccn4)nnc3-c3ccccc3)s2)cc1 | > 38 µM (inactive)
Cc1cccc(Nc2nc(-c3ccccn3)nnc2-c2ccccc2)n1 | 27.2 µM
CCCCNC(=O)c1cc(-c2ccccc2)on1 | 3.76 µM
CC(C)(C)CCNc1nc(-c2ccccn2)nnc1-c1ccccc1 | 10.2 µM and 8.22 µM
c1ccc(CCNc2nc(-c3ccccn3)nnc2-c2ccccc2)cc1 | 10.6 µM
COc1cccc(CNc2nc(-c3ccccn3)nnc2-c2ccccc2)c1 | 10.7 µM
O=C(NCCCCO)c1cc(-c2ccccc2)on1 | 1.29 µM
CC(C)(C)CCNC(=O)c1cc(-c2ccccc2)on1 | 8.89 µM
CC(C)(C)c1ccc(CNc2nc(-c3ccccn3)nnc2-c2ccccc2)cc1 | 20.6 µM
O=C(NCC1CC1)c1cc(-c2ccccc2)on1 | 3.19 µM
c1ccc(-c2nnc(-c3ccccn3)nc2NCCCN2CCOCC2)cc1 | 26.1 µM
c1ccc(-c2csc(Nc3nc(-c4ccccn4)nnc3-c3ccccc3)n2)cc1 | > 38 µM (inactive)
Cc1ccccc1CNc1nc(-c2ccccn2)nnc1-c1ccccc1 | 7.8 µM
Cc1cccc(CNc2nc(-c3ccccn3)nnc2-c2ccccc2)c1 | 8.97 µM
C=CCNc1nc(-c2ccccn2)nnc1-c1ccccc1 | 26.5 µM
Clc1cccc(CNc2nc(-c3ccccn3)nnc2-c2ccccc2)c1 | 11.6 µM
